Assay [1] concerns the target T1, Peroxisome proliferator-activated receptor alpha (Homo sapiens) (UniProt Q07869).
T1 sequence (whole entry): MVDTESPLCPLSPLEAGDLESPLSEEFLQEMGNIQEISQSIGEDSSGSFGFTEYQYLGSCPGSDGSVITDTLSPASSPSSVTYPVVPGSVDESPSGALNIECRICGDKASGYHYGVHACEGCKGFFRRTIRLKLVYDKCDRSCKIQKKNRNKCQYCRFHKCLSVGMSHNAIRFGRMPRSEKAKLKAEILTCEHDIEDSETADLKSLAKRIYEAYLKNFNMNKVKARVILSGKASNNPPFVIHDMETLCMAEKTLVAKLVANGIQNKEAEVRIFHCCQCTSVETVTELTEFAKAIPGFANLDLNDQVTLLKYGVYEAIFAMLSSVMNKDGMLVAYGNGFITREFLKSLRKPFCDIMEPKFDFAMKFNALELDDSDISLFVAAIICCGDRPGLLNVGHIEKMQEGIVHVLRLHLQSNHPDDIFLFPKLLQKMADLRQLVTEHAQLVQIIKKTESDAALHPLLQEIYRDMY
Kind of assay: Activation of human PPARalpha assessed as receptor-GST-TIF2 interaction by GST pull down assay.

For assay [2], the system named is Mus musculus. Kind of assay: Effect on rectal temperature in mouse at 10 mg/kg, ip after 15 mins. Further details: dose 10 mg/kg. The format is functional, organism-based. In outline:
(§1)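 Adult male 129S1/SvImJ mice (25–30 g); rectal temperature measured with a probe at 3 cm depth before dosing and 15 min after ip injection; tests run 9:00–15:00 h; mean ± SEM.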

Assay [3] has as its system Mus musculus. Kind of assay: Inhibition of […]-induced hypothermia in mouse assessed as rectal temperature at 10 mg/kg ip after 15 mins. Further details: dose 10 mg/kg. The format is functional, organism-based. In outline: (§2)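 Male 129S1/SvImJ mice given compound ip together with WIN 2 mg/kg ip; rectal temperature taken by probe at 3 cm depth before and 15 min after injection; compared with WIN alone by Student's t-test.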

Assay [4] concerns Rattus norvegicus. Kind of assay: Inhibition of food intake in 24 hrs food-deprived Wistar rat assessed at 0.3 mg/kg, ip. The format is functional, organism-based. The arrangement: dose 0.3 mg/kg. In outline: (§3)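 Male Wistar rats (250–450 g), habituated to handling, food-deprived 24 h with water available; compound suspended in saline with Tween 80, given ip; 15 min later returned to home cage with weighed food; intake (g/kg) measured at 30, 60, 120 and 240 min; ≥8 rats per group, ANOVA vs vehicle.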

The test system of assay [5] is Mus musculus. Kind of assay: Inhibition of […]-induced hypothermia in mouse assessed as rectal temperature at 3 mg/kg ip after 15 mins. The format is functional, organism-based. Further details: dose 3 mg/kg. In outline:
as §2

Assay [6] has as its system Rattus norvegicus. Kind of assay: Inhibition of food intake in 24 hrs food-deprived Wistar rat assessed at 3 mg/kg, ip. In kind it is functional, organism-based. The arrangement: dose 3 mg/kg. The gist of the method: as §3
The subject of assay [7] is Mus musculus. Kind of assay: Effect on rectal temperature in mouse at 3 mg/kg, ip after 15 mins. In kind it is functional, organism-based. The arrangement: dose 3 mg/kg. The gist of the method:
as §1

Assay [8] addresses Peroxisome proliferator-activated receptor alpha (Homo sapiens) (UniProt Q07869). Kind of assay: Agonist activity at human PPARalpha expressed in human MCF7 cells coexpressing TIF2 by luciferase reporter gene assay.
The subject of assay [9] is Mus musculus. Kind of assay: Inhibition of […]-induced decrease in locomotor activity in ip dosed mouse after 15 mins. In kind it is functional, organism-based.

Molecules are shown by their SMILES. The source made the active and inactive calls. The calls are words filed in the database; no cut-off is given here.

With `CCCCCCCCCCCCCCCCNC(=O)c1cc(-c2ccc(Cl)cc2)n(-c2ccc(Cl)cc2)n1`, the outcome (in assay [1]; in the assay on Mus musculus [2]; with Mus musculus [3]) was inactive.

As for `CCCCCCCC/C=C\CCCCCCCCNC(=O)c1cc(-c2ccc(Cl)cc2)n(-c2ccc(Cl)cc2)n1`, the outcome (in assay [1]; in the assay on Mus musculus [5]) was Active. The outcome with Rattus norvegicus [4] and with Rattus norvegicus [6] was inactive.

As for `CCCCCCCC/C=C\CCCCCCCCNC(=O)c1cc(-c2ccc(Cl)cc2)n(-c2ccccc2)n1`, the outcome (in assay [1]; in the assay with Rattus norvegicus [4]; with Rattus norvegicus [6]) was Active. Moreover, the outcome in the assay with Mus musculus [5] and in the assay with Mus musculus [7] was inactive.

Consider `CCCCCCCCCCCCCCCCNC(=O)c1cc(-c2ccc(Cl)cc2)n(-c2ccc(Cl)cc2Cl)n1`, for which the result in assay [1] was inactive.

Take `CCCCCCCCCCCCCCCCNC(=O)c1nn(-c2ccc(Cl)cc2Cl)c(-c2ccc(Cl)cc2)c1C`: the result (in [1]; in the assay on Rattus norvegicus [4]; in the assay with Rattus norvegicus [6]) was inactive.

Turning to `CCCCCCCC/C=C\CCCCCCCCNC(=O)c1nn(-c2ccc(Cl)cc2Cl)c(-c2ccc(Cl)cc2)c1C`, the result in assay [1] was Active.

`Cc1c(C(=O)NN2CCCCC2)nn(-c2ccc(Cl)cc2Cl)c1-c1ccc(I)cc1`: the result in assay [8] was inactive.

As for `CCCCCCCC/C=C\CCCCCCCCNC(=O)c1cc(-c2ccc(Cl)cc2)n(-c2ccc(Cl)cc2Cl)n1`, the outcome in assay [1] was Active.

As for `CCCCCCCCCCCCCCCCNC(=O)c1cc(-c2ccc(Cl)cc2)n(-c2ccccc2)n1`, the outcome (in assay [1]; in the assay with Mus musculus [5]; with Mus musculus [7]) was inactive. The result with Mus musculus [9] was Active.

Values taken from ChEMBL document CHEMBL1151688, “Antiobesity designed multiple ligands: Synthesis of pyrazole fatty acid amides and evaluation as hypophagic agents” (Bioorg Med Chem, 2008).
